The text below walks through data of ChEMBL document CHEMBL1146451, “Spirostanol and furostanol glycosides from the fresh tubers of Polianthes tuberosa” (J Nat Prod, 2004).

≈ marks a conversion by molar mass, not a printed value.

By IC50 is commonly meant the point on the concentration scale where inhibition reaches its midpoint.

In the test the test system is HeLa. The test can be described thus: Cytotoxicity against human HeLa cells after 72 hrs by MTT assay. In kind it is functional, cell-based. In short, it runs like this:
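HeLa cells seeded at 2 × 10^4 cells/mL in RPMI 1640, preincubated 12 h at 37 °C in 5% CO2/air. Samples added in DMSO to final 25, 20, 15, 10, 5, 2.5, 1.25, 0.80 µg/mL; DMSO alone in control wells.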
(Formazan colour is commonly taken as a measure of viable cells.)
As for `C[C@@H]1CC[C@@]2(OC1)O[C@H]1C[C@H]3[C@@H]4CC[C@H]5C[C@@H](O[C@@H]6O[C@H](CO)[C@H](O[C@@H]7O[C@H](CO)[C@@H](O)[C@H](O)[C@H]7O[C@@H]7O[C@H](CO)[C@@H](O)[C@H](O)[C@H]7O)[C@H](O)[C@H]6O)CC[C@]5(C)[C@H]4CC(=O)[C@]3(C)[C@H]1[C@@H]2C`, the IC50 was determined as 8.61 µg/mL (≈ 9.39 µM).

For the molecule `C[C@@H]1CC[C@@]2(OC1)O[C@H]1C[C@H]3[C@@H]4C[C@H](O)[C@H]5C[C@@H](O[C@@H]6O[C@H](CO)[C@H](O[C@@H]7O[C@H](CO)[C@@H](O)[C@H](O[C@@H]8OC[C@@H](O)[C@H](O)[C@H]8O)[C@H]7O[C@@H]7O[C@H](CO)[C@@H](O)[C@H](O[C@@H]8OC[C@@H](O)[C@H](O)[C@H]8O)[C@H]7O)[C@H](O)[C@H]6O)CC[C@]5(C)[C@H]4CC[C@]3(C)[C@H]1[C@@H]2C`, the IC50 is 7.5 µg/mL (≈ 6.34 µM). `C[C@H](CC[C@@]1(O)O[C@H]2C[C@H]3[C@@H]4CC[C@H]5C[C@@H](O[C@@H]6O[C@H](CO)[C@H](O[C@@H]7O[C@H](CO)[C@@H](O)[C@H](O[C@@H]8OC[C@@H](O)[C@H](O)[C@H]8O)[C@H]7O[C@@H]7O[C@H](CO)[C@@H](O)[C@H](O)[C@H]7O)[C@H](O)[C@H]6O)CC[C@]5(C)[C@H]4CC[C@]3(C)[C@H]2[C@@H]1C)CO[C@@H]1O[C@H](CO)[C@@H](O)[C@H](O)[C@H]1O` gave an IC50 of 18.8 µg/mL (≈ 15.5 µM). `C[C@@H]1CC[C@@]2(OC1)O[C@H]1C[C@H]3[C@@H]4CC[C@H]5C[C@@H](O[C@@H]6O[C@H](CO)[C@H](O[C@@H]7O[C@H](CO)[C@@H](O)[C@H](O[C@@H]8OC[C@@H](O)[C@H](O)[C@H]8O)[C@H]7O[C@@H]7O[C@H](CO)[C@@H](O)[C@H](O[C@@H]8OC[C@@H](O)[C@H](O)[C@H]8O)[C@H]7O)[C@H](O)[C@H]6O)CC[C@]5(C)[C@H]4CC[C@]3(C)[C@H]1[C@@H]2C` yielded an IC50 of 7.2 µg/mL (≈ 6.17 µM).

Take `C[C@@H]1CC[C@@]2(OC1)O[C@H]1C[C@H]3[C@@H]4CC[C@H]5C[C@@H](O[C@@H]6O[C@H](CO)[C@H](O[C@@H]7O[C@H](CO)[C@@H](O)[C@H](O[C@@H]8OC[C@@H](O)[C@H](O)[C@H]8O)[C@H]7O[C@@H]7O[C@H](CO)[C@@H](O)[C@H](O[C@@H]8OC[C@@H](O)[C@H](O)[C@H]8O)[C@H]7O)[C@H](O)[C@H]6O)CC[C@]5(C)[C@H]4CC(=O)[C@]3(C)[C@H]1[C@@H]2C`: inhibition was half-maximal at 4.02 µg/mL (≈ 3.4 µM) (IC50). `C[C@@H]1CC[C@@]2(OC1)O[C@H]1C[C@H]3[C@@H]4CC[C@H]5C[C@@H](O[C@@H]6O[C@H](CO)[C@H](O[C@@H]7O[C@H](CO)[C@@H](O)[C@H](O[C@@H]8OC[C@@H](O)[C@H](O)[C@H]8O)[C@H]7O[C@@H]7O[C@H](CO)[C@@H](O)[C@H](O)[C@H]7O)[C@H](O)[C@H]6O)CC[C@]5(C)[C@H]4CC(=O)[C@]3(C)[C@H]1[C@@H]2C` registered a half-maximal inhibitory concentration (IC50) of 8.17 µg/mL (≈ 7.79 µM). With `C[C@@H]1CC[C@@]2(OC1)O[C@H]1C[C@H]3[C@@H]4CC[C@H]5C[C@@H](O[C@@H]6O[C@H](CO)[C@H](O[C@@H]7O[C@H](CO)[C@@H](O)[C@H](O[C@@H]8O[C@H](CO)[C@@H](O)[C@H](O)[C@H]8O)[C@H]7O[C@@H]7O[C@H](CO)[C@@H](O)[C@H](O[C@@H]8OC[C@@H](O)[C@H](O)[C@H]8O)[C@H]7O)[C@H](O)[C@H]6O)CC[C@]5(C)[C@H]4CC(=O)[C@]3(C)[C@H]1[C@@H]2C` [AGAMENOSIDE F], the half-inhibitory concentration (IC50) amounted to 5.1 µg/mL (≈ 4.21 µM). Under `C[C@@H]1CC[C@@]2(OC1)O[C@H]1C[C@H]3[C@@H]4CC[C@H]5C[C@@H](O[C@@H]6O[C@H](CO)[C@H](O[C@@H]7O[C@H](CO)[C@@H](O)[C@H](O[C@@H]8O[C@H](CO)[C@@H](O)[C@H](O)[C@H]8O)[C@H]7O[C@@H]7O[C@H](CO)[C@@H](O)[C@H](O[C@@H]8OC[C@@H](O)[C@H](O)[C@H]8O)[C@H]7O)[C@H](O)[C@H]6O)CC[C@]5(C)[C@H]4CC[C@]3(C)[C@H]1[C@@H]2C` [POLIANTHOSIDE B] stands > 20 µg/mL. For `C[C@@H]1CC[C@@]2(OC1)O[C@H]1C[C@H]3[C@@H]4CC[C@H]5C[C@@H](O[C@@H]6O[C@H](CO)[C@H](O[C@@H]7O[C@H](CO)[C@@H](O)[C@H](O[C@@H]8O[C@H](CO)[C@@H](O)[C@H](O)[C@H]8O)[C@H]7O[C@@H]7O[C@H](CO)[C@@H](O)[C@H](O[C@@H]8O[C@H](CO)[C@@H](O)[C@H](O)[C@H]8O)[C@H]7O)[C@H](O)[C@H]6O)CC[C@]5(C)[C@H]4CC[C@]3(C)[C@H]1[C@@H]2C` [POLIANTHOSIDE C], the IC50 is > 20 µg/mL. Under `C[C@H](CC[C@@]1(O)O[C@H]2C[C@H]3[C@@H]4CC[C@H]5C[C@@H](O[C@@H]6O[C@H](CO)[C@H](O[C@@H]7O[C@H](CO)[C@@H](O)[C@H](O[C@@H]8OC[C@@H](O)[C@H](O)[C@H]8O)[C@H]7O[C@@H]7O[C@H](CO)[C@@H](O)[C@H](O)[C@H]7O)[C@H](O)[C@H]6O)CC[C@]5(C)[C@H]4CC(=O)[C@]3(C)[C@H]2[C@@H]1C)CO[C@@H]1O[C@H](CO)[C@@H](O)[C@H](O)[C@H]1O` [POLIANTHOSIDE D] stands 7.86 µg/mL (≈ 6.39 µM); under `C[C@H](CC[C@@]1(O)O[C@H]2C[C@H]3[C@@H]4CC[C@H]5C[C@@H](O[C@@H]6O[C@H](CO)[C@H](O[C@@H]7O[C@H](CO)[C@@H](O)[C@H](O[C@@H]8OC[C@@H](O)[C@H](O)[C@H]8O)[C@H]7O[C@@H]7O[C@H](CO)[C@@H](O)[C@H](O[C@@H]8OC[C@@H](O)[C@H](O)[C@H]8O)[C@H]7O)[C@H](O)[C@H]6O)CC[C@]5(C)[C@H]4CC(=O)[C@]3(C)[C@H]2[C@@H]1C)CO[C@@H]1O[C@H](CO)[C@@H](O)[C@H](O)[C@H]1O` [POLIANTHOSIDE E], 5.21 µg/mL (≈ 3.83 µM); under `C[C@H](CC[C@@]1(O)O[C@H]2C[C@H]3[C@@H]4CC[C@H]5C[C@@H](O[C@@H]6O[C@H](CO)[C@H](O[C@@H]7O[C@H](CO)[C@@H](O)[C@H](O[C@@H]8OC[C@@H](O)[C@H](O)[C@H]8O)[C@H]7O[C@@H]7O[C@H](CO)[C@@H](O)[C@H](O[C@@H]8OC[C@@H](O)[C@H](O)[C@H]8O)[C@H]7O)[C@H](O)[C@H]6O)CC[C@]5(C)[C@H]4CC[C@]3(C)[C@H]2[C@@H]1C)CO[C@@H]1O[C@H](CO)[C@@H](O)[C@H](O)[C@H]1O` [POLIANTHOSIDE F], 20 µg/mL (≈ 14.8 µM). As for `C[C@H](CC[C@@]1(O)O[C@H]2C[C@H]3[C@@H]4CC[C@H]5C[C@@H](O[C@@H]6O[C@H](CO)[C@H](O[C@@H]7O[C@H](CO)[C@@H](O)[C@H](O[C@@H]8O[C@H](CO)[C@@H](O)[C@H](O)[C@H]8O)[C@H]7O[C@@H]7O[C@H](CO)[C@@H](O)[C@H](O[C@@H]8OC[C@@H](O)[C@H](O)[C@H]8O)[C@H]7O)[C@H](O)[C@H]6O)CC[C@]5(C)[C@H]4CC[C@]3(C)[C@H]2[C@@H]1C)CO[C@@H]1O[C@H](CO)[C@@H](O)[C@H](O)[C@H]1O` [POLIANTHOSIDE G], the IC50 worked out at 5.36 µg/mL (≈ 3.89 µM).
